Published values pooled from the literature.
Target: Aurora kinase C (AURKC, Homo sapiens, UniProt Q9UQB9)

SMILES	test	setting	quantity	result
CS(=O)(=O)NCC[C@H](NC(=O)c1cncc2c1cnn2-c1ccc(F)cc1)c1ccnc(S(C)(=O)=O)c1	cell-free assay, competition with immobilised ligand	1 µM	remaining binding	92%
Cc1ccc(C(=O)Nc2ccc(CN3CCN(C)CC3)c(C(F)(F)F)c2)cc1C#Cc1cnc2cccnn12	enzyme activity	23.5 nM	remaining activity	94%
Cc1ccc(NC(=O)c2ccc(C)c(C(F)(F)F)c2)cc1C#Cc1nn(C2CCC(O)CC2)c2ncnc(N)c12 (centres unmarked)	cell-free assay	10 µM	remaining signal	101%
C=CC(=O)Nc1cc(Nc2nccc(Nc3cc(Cl)c(F)cc3C(C)(C)O)n2)c(OC)cc1N1CC[C@@H](N(C)C)C1	enzyme activity, inhibitor	1 µM	inhibition	6%
CN1CC(Oc2cnc(C#N)cc2-c2ccn3nc(NC(=O)C4CC4)cc3c2)C1	enzyme activity, inhibitor	1 µM	inhibition	3%
Nc1ncnc2occ(-c3ccc(NC(=O)Nc4cc(C(F)(F)F)ccc4F)cc3)c12	cell-free assay	20 µM	remaining signal	2.7%
COc1cc2ncnc(Nc3ccc(Oc4ccccc4)cc3C)c2cc1OC	enzyme activity, inhibitor	1 µM	inhibition	1%
CS(=O)(=O)CCNCc1ccc(-c2ccc3ncnc(Nc4ccc(OCc5cccc(F)c5)c(Cl)c4)c3c2)o1	cell-free assay	0.5 µM	remaining signal	90.9%
CCC(=N\O)/C(C)=C/c1ccc(F)cc1	cell-free assay, competition with immobilised ligand	1 µM	remaining binding	80%
CC(C)(C)c1nc2c(s1)c1nc(N)ncc1c1ccc(NS(=O)(=O)c3c(F)cccc3F)c(F)c12	enzyme activity, inhibitor, radiometric	1 µM	remaining activity	104%
N#CCCc1ccc2c(c1)-c1[nH]c3ccc([N+](=O)[O-])cc3c1CC(=O)N2	cell-free assay	0.5 µM	remaining signal	83.6%
CC1=C(C#N)[C@@H](c2ccc3[nH]nc(C)c3c2)C(C#N)=C(c2ccc(Cl)cc2)N1	cell-free assay, competition with immobilised ligand	1 µM	remaining binding	100%
O=c1cc(-c2cccc3c2Sc2ccccc2S3)oc(N2CCOCC2)c1	enzyme activity, inhibitor	0.5 µM	remaining activity	84.9%
O=C(NCc1ncc(C(F)(F)F)cc1Cl)c1ccc2c(c1)C1(CCS(=O)(=O)CC1)[C@@H](C1CC1)N2S(=O)(=O)c1ccc(F)cc1	cell-free assay, competition with immobilised ligand	1 µM	remaining binding	80%
COc1cc(Cl)c(C(=O)N[C@@H](CN[C@H]2CC[C@@H](N)CC2)Cc2ccc(C#N)cc2)cc1-c1ccc(CN[C@H](C)c2ccc(C)cc2)o1	enzyme activity, inhibitor	1 µM	remaining activity	94%
Cc1sc(C(=O)NC2COC2)cc1-n1cc(NC(=O)Nc2c(F)cccc2Cl)cn1	enzyme activity, inhibitor	10 µM	remaining activity	104%
CCCCN(CCCC)C(=O)CN1C[C@H](c2cc(OC)c3c(c2)OCO3)[C@@H](C(=O)O)[C@@H]1CC(C)(C)CCC	cell-free assay, competition with immobilised ligand	1 µM	remaining binding	100%
CNC(=O)c1cc(Oc2ccc(NC(=O)Nc3ccc(Cl)c(C(F)(F)F)c3)cc2)ccn1	cell-free assay	0.5 µM	remaining signal	106%
CCC(=O)N[C@H]1CC[C@@H](C(=O)N(C)c2ccc(-c3nc4ccccc4o3)cc2)C1	cell-free assay, competition with immobilised ligand	1 µM	remaining binding	100%
Cc1cc(NC(=O)c2cccc3cc(-c4cccc5[nH]nc(N)c45)ccc23)ccc1F	enzyme activity, inhibitor	0.1 µM	activity vs control	83%
